Consider 2 compounds from ChEMBL document CHEMBL1131493, “Inhibitors of farnesyl protein transferase. 4-Amido, 4-carbamoyl, and 4-carboxamido derivatives of 1-(8-chloro-6,11-dihydro-5H-benzo[5,6]- cyclohepta[1,2-b]pyridin-11-yl)piperazine and 1-(3-bromo-8-chloro-6,11- dihydro-5H-benzo[5,6]cyclohepta[1,2-b]pyridin-11-yl)piperazine” (J Med Chem, 1998).

For data set [1], the system named is Mus musculus. Briefly: In vivo antitumor efficacy in nude mice by injecting a dose of 25 mg/kg, as HCl salt in saline solution, perorally and the duration of action was reported. In kind it is ADME, organism-based. Further details: dose 25 mg/kg, route oral. The following applies: po.
Data set [2] is described as follows: Oral bioavailability in mouse (nude) (dose of 25 mg/kg). In kind it is ADME, organism-based. Conditions: in vivo. The method, boiled down: (§1)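 Serum pharmacokinetics in nude mice or cynomolgus monkeys after oral (po) or iv dosing. Compounds were given as hydrochloride salts in 20% HPβCD unless otherwise noted. Other formulations were the hydrochloride salt in saline, the micronized free base in 20% HPβCD or corn oil (po) with saline for iv, or the hydrochloride salt in 0.4% methyl cellulose (po).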

Data set [3] can be described thus: In vivo antitumor efficacy in nude mice by injecting a dose of 25 mg/kg, as HCl salt in saline solution, perorally and the total drug exposure was determined (0-4 hr). More on the design: time < 4 hr, dose 25 mg/kg, route oral. In kind it is ADME, organism-based. The following applies: mouse, po.
The nature of data set [4]: (§2) Maximal plasma concentration in nude mice after 25 mg/kg oral dose. In kind it is ADME, organism-based. More on the design: dose 25 mg/kg, route oral. Conditions: mouse.
Data set [5] has as its target T1, Protein farnesyltransferase (Homo sapiens, UniProt P49354+P49356). Briefly: In vitro inhibition of farnesyltransferase farnesylation of the H-ras oncogene. The data set is classed as protein-complex assay.
A short description of data set [6]: In vivo antitumor efficacy in nude mice by injecting a dose of 25 mg/kg, as HCl salt in saline solution, iv and the serum half-life was determined. Conditions: mouse. More on the design: dose 25 mg/kg, route intravenous. The data set is classed as ADME, organism-based.
Data set [7] has as its target T1, Protein farnesyltransferase. Briefly: Inhibition of Farnesyltransferase from Ras-CVLS or Ras-CVLL in Cos-7 monkey kidney cells. In kind it is cell-based, Chlorocebus aethiops.
Data set [8] can be described thus: In vivo antitumor efficacy in nude mice by injecting a dose of 25 mg/kg, as HCl salt in saline solution, iv and the total drug exposure was determined. (0-4 hr). In kind it is ADME, organism-based. More on the design: time < 4 hr, dose 25 mg/kg, route intravenous. Conditions: mouse.
Data set [9] can be described thus: In vivo antitumor efficacy in cynomolgus monkeys 0-48 hr after peroral dose of 10 mg/kg expressed as Area under the curve. The data set is classed as ADME, organism-based, Macaca fascicularis. Further details: time < 48 hr, dose 10 mg/kg, route oral. The following applies: cynomolgus monkey, po. Put shortly: as §1
Data set [10] can be described thus: In vivo antitumor efficacy in nude mice 0-24 hr after peroral dose of 25 mg/kg expressed as Area under the curve. The following applies: nude, mouse, po. In kind it is ADME, organism-based. Further details: time < 24 hr, dose 25 mg/kg, route oral. The method, boiled down: as §1
Data set [11] in a line: In vivo antitumor efficacy in cynomolgus monkeys 0-48 hr after peroral dose of 5 mg/kg expressed as Area under the curve. In kind it is ADME, organism-based, Macaca fascicularis. More on the design: time < 48 hr, dose 5 mg/kg, route oral. The following applies: cynomolgus monkey, po. Put shortly: as §1
Data set [12] can be described thus: In vivo antitumor efficacy in nude mice after peroral dose of 10 mg/kg expressed as Area under the curve. The data set is classed as ADME, organism-based. More on the design: dose 10 mg/kg, route oral. The following applies: mouse, po. The method, boiled down:
as §1

The nature of data set [13]: In vivo antitumor efficacy in nude mice by injecting a dose of 25 mg/kg iv and serum half-life was determined. In kind it is ADME, organism-based. More on the design: dose 25 mg/kg, route intravenous. The following applies: mouse. The method, boiled down: as §1
Data set [14] in a line: as §2. The data set is classed as ADME, organism-based. More on the design: dose 25 mg/kg, route oral. The following applies: mouse. Put shortly:
as §1
This is another data set of the same source.

The nature of data set [15]: In vivo antitumor efficacy in cynomolgus monkeys by injecting a dose of 5 mg/kg, as HCl salt in saline solution,i/v and the serum half-life was determined. In kind it is ADME, organism-based, Macaca fascicularis. Further details: dose 5 mg/kg. Conditions: cynomolgus monkey, iv. Put shortly: as §1
Data set [16] has as its system Mus musculus. In words: In vivo antitumor efficacy after peroral dose of 10 mg/kg in mice expressed as duration for which compound was present above IC50. In kind it is ADME, organism-based. Further details: dose 10 mg/kg, route oral. The following applies: po. The method, boiled down: as §1
Data set [17] is described as follows: Bioavailability in cynomolgus monkey (dose 5 mg/kg i.v.). In kind it is ADME, organism-based, Macaca fascicularis. The following applies: in vivo, iv. Put shortly: as §1
Data set [18] is described as follows: In vivo antitumor efficacy peroral dose of 25 mg/kg expressed as duration for which compound was present above IC50. In kind it is ADME, organism-based. More on the design: dose 25 mg/kg, route oral. Conditions: po. Put shortly: as §1
In data set [19] the target is geranylgeranyltransferase type-I (Rattus norvegicus, UniProt P53610+Q04631). In words: Inhibition of rat Geranylgeranyl transferase (GGPT). The data set is classed as protein-complex assay.
The test system of data set [20] is Mus musculus. In words: In vivo antitumor efficacy after peroral dose of 25 mg/kg in mice expressed as duration for which compound was present above IC50. The data set is classed as ADME, organism-based. Further details: dose 25 mg/kg, route oral. The following applies: po. Put shortly: as §1
Data set [21] can be described thus: In vivo antitumor efficacy in cynomolgus monkeys 0-48 hr after iv dose of 5 mg/kg expressed as Area under the curve. More on the design: time < 48 hr, dose 5 mg/kg, route intravenous. Conditions: cynomolgus monkey. The data set is classed as ADME, organism-based, Macaca fascicularis. The method, boiled down: as §1
Data set [22] has as its system Cynomolgus monkey. Briefly: (§3) Maximal plasma concentration in cynomolgus monkeys after 10 mg/kg oral dose. In kind it is ADME, organism-based, Macaca fascicularis. The following applies: in vivo. More on the design: dose 10 mg/kg, route oral. Put shortly:
as §1

The nature of data set [23]: as §3. In kind it is ADME, organism-based, Macaca fascicularis. More on the design: dose 10 mg/kg, route oral. The following applies: cynomolgus monkey, plasma. Put shortly: as §1
Data set [24] in a line: In vivo antitumor efficacy in nude mice 0-24 hr after iv dose of 25 mg/kg expressed as Area under the curve. In kind it is ADME, organism-based. Further details: time < 24 hr, dose 25 mg/kg, route intravenous. Conditions: mouse. The method, boiled down:
as §1

Data set [25] can be described thus: Maximal plasma concentration in cynomolgus monkeys after 5 mg/kg oral dose. In kind it is ADME, organism-based, Macaca fascicularis. More on the design: dose 5 mg/kg, route oral. The following applies: cynomolgus monkey. The method, boiled down:
as §1

Data set [26] relates to Cynomolgus monkey. In words: In vivo antitumor efficacy after peroral dose of 10 mg/kg in cynomolgus monkeys expressed as duration for which compound was present above IC50. The following applies: po. In kind it is ADME, organism-based, Macaca fascicularis. Further details: dose 10 mg/kg, route oral. The method, boiled down: as §1

The bioavailability is dose-corrected exposure relative to a reference, in per cent. Broadly, the AUC is the area under the concentration-time curve, a measure of exposure. For orientation: Cmax means the highest concentration seen after dosing. The IC50 is the point on the concentration scale where inhibition reaches its midpoint. For orientation: half-life means how long it takes for the measured level to halve. For `CN1CCC(CC(=O)N2CCN(C3c4ccc(Cl)cc4CCc4cccnc43)CC2)CC1` (configuration not stated), in the data set with Mus musculus [1], the “Time above IC50” value came out at 4 h. The bioavailability in data set [2] stood at 32%. For the same compound, the AUC at 4 h is 1300 ng·h/mL in data set [3] and 4100 ng·h/mL in [8]. The same compound showed a Cmax in [4] of 1400 nM. Besides, the IC50 amounted to 1400 nM in data set [5] and 930 nM in [7]. Further, the half-life in data set [6] is more than 60 min.

Regarding `O=C(Cc1cc[n+]([O-])cc1)N1CCN(C2c3ccc(Cl)cc3CCc3cc(Br)cnc32)CC1` (configuration not stated), the AUC at 48 h in data set [9] is 35600 ng·h/mL; in [11] it was 9400 ng·h/mL; in data set [21], 24400 ng·h/mL. For the same compound, the AUC at 24 h was 19600 ng·h/mL in data set [10] and 23400 ng·h/mL in data set [24]. Further, the AUC in [12] worked out at 16700 ng·h/mL. Further, the figures for the bioavailability in data set [2] and in [17] were 84% and 38.5%, respectively. For the same compound, the half-life in data set [13] was 72 min; in data set [15], 156 min. Moreover, the Cmax amounted to 10 µM in [14], 3000 nM in the data set on Cynomolgus monkey [22], 5.7 µM in data set [23] and 1200 nM in [25]. Also, the “Time above IC50” value turned out to be 24 h with Mus musculus [16], 6 h in data set [18], 7 h with Mus musculus [20] and 24 h with Cynomolgus monkey [26]. Also, in [19], the IC50 was more than 38 µM.
